These results are taken from ChEMBL document CHEMBL1153428, “Synthesis and structure-activity relationships of amide derivatives of (4,4-difluoro-1,2,3,4-tetrahydro-5H-1-benzazepin-5-ylidene)acetic acid as selective arginine vasopressin V2 receptor agonists” (Bioorg Med Chem, 2009).

The source made the active and inactive calls. The calls are words filed in the database; no cut-off is given here.

The target in assay [1] is T1, Vasopressin V2 receptor (Homo sapiens, UniProt P30518). Put plainly: Displacement of [3H]vasopressin from human V2 receptor expressed in CHO cells. Format: cell-based.
The next assay has as its target Vasopressin V1a receptor (Homo sapiens, UniProt P37288). The experiment in a line: Displacement of [3H]vasopressin from human V1a receptor expressed in CHO cells. Format: cell-based. The gist of the method: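 Membrane receptors from CHO cells expressing human V1a were used in a radioligand competition binding format. Ki values come from triplicate assays.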
(In general: In a radioligand displacement assay an active substance lowers the binding of a labelled ligand.)

The species entered for a further assay is Homo sapiens. Put plainly: Selectivity for human V1a receptor to human V2 receptor.
Assay [2] addresses T1, Vasopressin V2 receptor. Put plainly: Agonist activity at human V2 receptor expressed in CHO cells assessed as increase in cAMP level. Format: functional, cell-based. Summed up: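 CHO cells stably expressing human V2 were grown in α-MEM with 10% FBS and 0.1% amethopterin at 37 °C, then serum-starved for 24 h. Compound was added in α-MEM with 1 mmol/L IBMX and 0.1% BSA for 10 min at 37 °C. Cells were lysed in PBS with 0.2% Triton X-100 and cAMP was read by HTRF. EC50 was derived by logistic regression; Emax was expressed as % of the AVP maximum. Assays were run in triplicate.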
For orientation: Cyclic AMP is a second messenger, typically raised through Gs and lowered through Gi signalling.

Assay [3] has as its target T1, Vasopressin V2 receptor. Put plainly: Intrinsic activity at human V2 receptor expressed in CHO cells assessed as increase in cAMP level relative to arginine vasopressin. Format: functional, cell-based. Summed up: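 CHO cells stably expressing human V2 receptors, grown in α-MEM with 10% FBS, serum-starved 24 h. Compound added in α-MEM with 1 mmol/L IBMX and 0.1% BSA, 10 min at 37 °C. Cells lysed in PBS with 0.2% Triton X-100; cAMP read by HTRF. Maximum response expressed as % of AVP maximum (100%); triplicate.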

Another assay deals with Rattus norvegicus. The experiment in a line: Antidiuretic effect in iv dosed water-loaded Wistar rat assessed as suppression of urinary excretion within 4 hrs. It counts as functional, organism-based. Conditions: Urine.
A further assay has as its target Cytochrome P450 2C9 (Homo sapiens, UniProt P11712). Put plainly: Inhibition of recombinant CYP2C9 by fluorescent P450 inhibition assay.
In a further assay the target is Cytochrome P450 2C19 (Homo sapiens, UniProt P33261). The experiment in a line: Inhibition of recombinant CYP2C19 by fluorescent P450 inhibition assay.
The next assay concerns the target Cytochrome P450 2D6 (Homo sapiens, UniProt P10635). The experiment in a line: Inhibition of recombinant CYP2D6 by fluorescent P450 inhibition assay.
For a further assay, the target named is Cytochrome P450 3A4 (Homo sapiens, UniProt P08684). Put plainly: Inhibition of CYP3A4 in human liver microsome assessed as 1'-hydroxymidazolam formation by competitive inhibition assay.
Cytochrome P450 3A4, sequence (P08684 whole entry): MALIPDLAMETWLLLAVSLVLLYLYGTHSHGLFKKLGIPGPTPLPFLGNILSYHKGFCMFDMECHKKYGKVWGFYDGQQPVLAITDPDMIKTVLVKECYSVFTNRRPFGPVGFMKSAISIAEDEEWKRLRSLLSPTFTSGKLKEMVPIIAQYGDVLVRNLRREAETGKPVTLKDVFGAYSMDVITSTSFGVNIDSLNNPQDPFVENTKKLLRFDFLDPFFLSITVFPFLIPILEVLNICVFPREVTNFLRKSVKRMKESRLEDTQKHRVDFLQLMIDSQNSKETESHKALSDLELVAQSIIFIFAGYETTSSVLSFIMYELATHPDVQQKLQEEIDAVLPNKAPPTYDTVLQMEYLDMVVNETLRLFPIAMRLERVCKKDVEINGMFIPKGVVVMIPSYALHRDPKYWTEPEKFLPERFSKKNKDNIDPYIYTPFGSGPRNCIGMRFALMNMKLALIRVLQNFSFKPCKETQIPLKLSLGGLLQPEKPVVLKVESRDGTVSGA

Vasopressin V1a receptor, sequence (P37288 whole entry): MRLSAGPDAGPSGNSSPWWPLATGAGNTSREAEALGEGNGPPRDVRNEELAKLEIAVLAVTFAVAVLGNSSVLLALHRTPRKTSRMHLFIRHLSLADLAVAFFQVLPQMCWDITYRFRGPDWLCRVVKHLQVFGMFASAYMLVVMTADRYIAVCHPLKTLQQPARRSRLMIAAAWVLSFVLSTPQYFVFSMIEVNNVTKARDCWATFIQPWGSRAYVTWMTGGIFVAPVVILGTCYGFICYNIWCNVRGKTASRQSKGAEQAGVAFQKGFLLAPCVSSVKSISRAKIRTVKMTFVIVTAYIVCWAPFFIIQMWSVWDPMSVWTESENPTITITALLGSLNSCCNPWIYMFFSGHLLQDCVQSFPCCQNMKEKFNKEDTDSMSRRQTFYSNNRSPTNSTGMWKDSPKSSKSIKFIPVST
T1 sequence (P30518 whole entry): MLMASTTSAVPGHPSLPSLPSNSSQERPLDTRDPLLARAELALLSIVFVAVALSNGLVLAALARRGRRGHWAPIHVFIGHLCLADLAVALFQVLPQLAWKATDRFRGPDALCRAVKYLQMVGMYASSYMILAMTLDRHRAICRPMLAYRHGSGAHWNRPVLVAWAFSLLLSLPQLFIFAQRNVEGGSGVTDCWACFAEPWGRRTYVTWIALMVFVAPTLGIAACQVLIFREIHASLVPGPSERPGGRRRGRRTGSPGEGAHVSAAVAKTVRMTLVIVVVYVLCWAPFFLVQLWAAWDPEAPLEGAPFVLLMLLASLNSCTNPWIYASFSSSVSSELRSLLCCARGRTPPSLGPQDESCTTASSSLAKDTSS
Cytochrome P450 2D6, sequence (P10635 whole entry): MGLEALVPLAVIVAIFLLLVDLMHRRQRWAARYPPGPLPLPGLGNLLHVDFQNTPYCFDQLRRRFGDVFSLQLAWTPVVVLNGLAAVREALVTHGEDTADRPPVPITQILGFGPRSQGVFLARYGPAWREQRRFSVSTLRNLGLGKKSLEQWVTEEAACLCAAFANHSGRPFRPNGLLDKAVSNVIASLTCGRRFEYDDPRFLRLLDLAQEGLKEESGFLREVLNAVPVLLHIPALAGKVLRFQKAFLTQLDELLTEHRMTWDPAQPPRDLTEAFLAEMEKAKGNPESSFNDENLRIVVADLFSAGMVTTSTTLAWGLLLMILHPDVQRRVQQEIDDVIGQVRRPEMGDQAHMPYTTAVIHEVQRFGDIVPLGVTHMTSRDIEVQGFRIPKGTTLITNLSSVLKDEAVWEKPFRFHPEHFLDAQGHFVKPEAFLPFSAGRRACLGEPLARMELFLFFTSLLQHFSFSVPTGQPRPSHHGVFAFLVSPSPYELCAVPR
Cytochrome P450 2C19, sequence (P33261 whole entry): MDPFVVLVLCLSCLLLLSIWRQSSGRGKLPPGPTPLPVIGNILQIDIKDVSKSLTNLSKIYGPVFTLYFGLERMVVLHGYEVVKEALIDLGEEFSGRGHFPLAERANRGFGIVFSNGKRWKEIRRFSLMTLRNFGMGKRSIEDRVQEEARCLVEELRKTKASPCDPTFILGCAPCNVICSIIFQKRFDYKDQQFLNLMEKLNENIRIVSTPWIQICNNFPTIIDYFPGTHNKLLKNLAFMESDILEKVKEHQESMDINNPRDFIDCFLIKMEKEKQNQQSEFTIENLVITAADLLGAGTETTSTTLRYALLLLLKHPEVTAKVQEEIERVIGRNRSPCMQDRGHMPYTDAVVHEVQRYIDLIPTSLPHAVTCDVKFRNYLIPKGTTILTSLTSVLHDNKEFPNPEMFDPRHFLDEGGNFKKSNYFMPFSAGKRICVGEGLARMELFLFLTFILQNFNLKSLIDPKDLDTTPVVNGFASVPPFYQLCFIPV
Cytochrome P450 2C9, sequence (P11712 whole entry): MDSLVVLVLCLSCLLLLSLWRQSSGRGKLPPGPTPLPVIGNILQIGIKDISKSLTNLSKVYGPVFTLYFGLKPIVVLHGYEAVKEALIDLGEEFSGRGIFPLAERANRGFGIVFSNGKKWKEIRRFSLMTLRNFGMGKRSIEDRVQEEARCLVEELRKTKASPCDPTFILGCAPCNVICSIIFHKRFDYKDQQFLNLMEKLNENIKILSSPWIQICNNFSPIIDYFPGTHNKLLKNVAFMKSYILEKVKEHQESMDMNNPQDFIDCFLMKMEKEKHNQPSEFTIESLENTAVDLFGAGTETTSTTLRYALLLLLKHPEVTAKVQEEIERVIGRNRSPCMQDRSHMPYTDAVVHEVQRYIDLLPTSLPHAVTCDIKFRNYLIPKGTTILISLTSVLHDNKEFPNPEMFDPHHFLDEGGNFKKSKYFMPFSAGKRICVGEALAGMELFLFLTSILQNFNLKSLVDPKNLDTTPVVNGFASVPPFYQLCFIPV

The Ki is the equilibrium dissociation constant of an inhibitor or competing ligand from its target. Low values mean tighter binding, high ones weaker binding. On to `Cc1ccn(-c2ccc(C(=O)N3CCC(F)(F)/C(=C\C(=O)NCc4cccc(N(C)C)n4)c4ccccc43)c(Cl)c2)n1`, for which the Ki was found to be 11 nM on Vasopressin V2 receptor [1] and 48 nM at Vasopressin V1a receptor. Besides, the Ratio Ki in the assay listed under Homo sapiens stood at 4.4.
For `Cc1ccn(-c2ccc(C(=O)N3CCC(F)(F)/C(=C\C(N)=O)c4ccccc43)c(Cl)c2)n1`, the Ki on Vasopressin V2 receptor [1] turned out to be 33 nM; on Vasopressin V1a receptor, 190 nM. The Ratio Ki in the assay filed under Homo sapiens came out at 5.8.
Consider `Cc1ccn(-c2ccc(C(=O)N3CCC(F)(F)/C(=C\C(=O)NCc4ccncn4)c4ccccc43)c(Cl)c2)n1`, for which the results for the Ki on Vasopressin V2 receptor [1] and on Vasopressin V1a receptor were 11 nM and 44 nM, respectively. In the assay listed under Homo sapiens, the Ratio Ki is 4.
For `Cc1ccn(-c2ccc(C(=O)N3CCC(F)(F)/C(=C\C(=O)NCc4nc5ccccc5s4)c4ccccc43)c(Cl)c2)n1`, the Ki on Vasopressin V2 receptor [1] was found to be 11 nM; on Vasopressin V1a receptor, 55 nM. In addition, the Ratio Ki in the assay filed under Homo sapiens amounted to 5.
Usually EC50 stands for the concentration that produces a half-maximal response. What is called Emax is the maximal effect, on the per cent scale that the assay sets. `Cc1ccn(-c2ccc(C(=O)N3CCC(F)(F)/C(=C\C(=O)NCCO)c4ccccc43)c(Cl)c2)n1`: the Ki at Vasopressin V2 receptor [1] was 9.7 nM; on Vasopressin V1a receptor, 28 nM. Besides, at Vasopressin V2 receptor [2], the EC50 worked out at 6.3 nM. The Emax on Vasopressin V2 receptor [3] is 93.9%. The outcome in the assay on Rattus norvegicus was Active.
For `Cc1ccn(-c2ccc(C(=O)N3CCC(F)(F)/C(=C\C(=O)NCc4cccnn4)c4ccccc43)c(Cl)c2)n1`, the inhibition constant Ki at Vasopressin V2 receptor [1] was 3.4 nM; at Vasopressin V1a receptor, 43 nM. On Vasopressin V2 receptor [2], the EC50 was 16 nM. In addition, the Emax on Vasopressin V2 receptor [3] was found to be 86.4%. Further, in the assay on Rattus norvegicus, the outcome was Active.
In the case of `Cc1ccn(-c2ccc(C(=O)N3CCC(F)(F)/C(=C\C(=O)NCc4nccs4)c4ccccc43)c(Cl)c2)n1`, the Ki amounted to 11 nM at Vasopressin V2 receptor [1] and 43 nM at Vasopressin V1a receptor. Moreover, in the assay filed under Homo sapiens, the Ratio Ki came out at 3.9.
A word on the IC50: it is the concentration that inhibits the measured activity by half. Take `Cc1ccn(-c2ccc(C(=O)N3CCC(F)(F)/C(=C\C(=O)O)c4ccccc43)c(Cl)c2)n1`: the inhibitory constant (Ki) at Vasopressin V2 receptor [1] amounted to 25 nM; on Vasopressin V1a receptor, 6300 nM. Further, the Ratio Ki in the assay filed under Homo sapiens stood at 252. Also, the EC50 at Vasopressin V2 receptor [2] is 4.2 nM. For the same compound, the Emax on Vasopressin V2 receptor [3] turned out to be 92.4%. Also, the IC50 at Cytochrome P450 2C9 is above 20 µM; on Cytochrome P450 2C19 it was above 20 µM; on Cytochrome P450 2D6, 11 µM; on Cytochrome P450 3A4, above 20 µM. In the assay on Rattus norvegicus, the outcome was inactive.
For `Cc1ccn(-c2ccc(C(=O)N3CCC(F)(F)/C(=C\C(=O)NCc4cccc(C#N)n4)c4ccccc43)c(Cl)c2)n1`, the Ki on Vasopressin V2 receptor [1] was 7.4 nM; on Vasopressin V1a receptor, 22 nM. Also, in the assay filed under Homo sapiens, the Ratio Ki is 3.
Take `Cc1ccn(-c2ccc(C(=O)N3CCC(F)(F)/C(=C\C(=O)NCc4cccc(N)n4)c4ccccc43)c(Cl)c2)n1`: the Ki on Vasopressin V2 receptor [1] was 10 nM; on Vasopressin V1a receptor, 38 nM. In addition, the Ratio Ki in the assay listed under Homo sapiens was 3.8.
For `CCCNC(=O)/C=C1/c2ccccc2N(C(=O)c2ccc(-n3ccc(C)n3)cc2Cl)CCC1(F)F`, the inhibition constant (Ki) amounted to 18 nM on Vasopressin V2 receptor [1] and 13 nM on Vasopressin V1a receptor. For the same compound, the Ratio Ki in the assay filed under Homo sapiens stood at 0.72.
On to `Cc1ccn(-c2ccc(C(=O)N3CCC(F)(F)/C(=C\C(=O)NCc4ccccn4)c4ccccc43)c(Cl)c2)n1`, for which the affinity at Vasopressin V1a receptor corresponds to a Ki of 26 nM.
`COc1cccc(CNC(=O)/C=C2/c3ccccc3N(C(=O)c3ccc(-n4ccc(C)n4)cc3Cl)CCC2(F)F)n1`: the inhibition constant (Ki) at Vasopressin V2 receptor [1] was 16 nM; on Vasopressin V1a receptor it was 47 nM. In the assay listed under Homo sapiens, the Ratio Ki was 2.9.
Consider `Cc1ccn(-c2ccc(C(=O)N3CCC(F)(F)/C(=C\C(=O)NCc4ccco4)c4ccccc43)c(Cl)c2)n1`, for which the Ki at Vasopressin V2 receptor [1] came to 27 nM; at Vasopressin V1a receptor, 72 nM. The Ratio Ki in the assay filed under Homo sapiens was determined as 2.7.
For `Cc1ccn(-c2ccc(C(=O)N3CCC(F)(F)/C(=C\C(=O)NCCN(C)C)c4ccccc43)c(Cl)c2)n1` the same measures were 53 nM, 59 nM and 1.1.
As to `Cc1ccn(-c2ccc(C(=O)N3CCC(F)(F)/C(=C\C(=O)NCC(N)=O)c4ccccc43)c(Cl)c2)n1`, the results for the Ki at Vasopressin V2 receptor [1] and on Vasopressin V1a receptor were 11 nM and 40 nM, respectively. For the same compound, the Ratio Ki in the assay listed under Homo sapiens was determined as 3.6.
The corresponding values for `Cc1ccn(-c2ccc(C(=O)N3CCC(F)(F)/C(=C\C(=O)NCc4cnccn4)c4ccccc43)c(Cl)c2)n1` are 14 nM, 57 nM and 4.1.
In the case of `Cc1ccn(-c2ccc(C(=O)N3CCC(F)(F)/C(=C\C(=O)NCc4nc5ccccc5[nH]4)c4ccccc43)c(Cl)c2)n1`, the Ki on Vasopressin V2 receptor [1] came out at 12 nM; at Vasopressin V1a receptor it was 72 nM. Also, the Ratio Ki in the assay filed under Homo sapiens was found to be 6.
Take `Cc1ccn(-c2ccc(C(=O)N3CCC(F)(F)/C(=C\C(=O)NCc4cccnc4)c4ccccc43)c(Cl)c2)n1`: the inhibitory constant (Ki) at Vasopressin V2 receptor [1] worked out at 21 nM; at Vasopressin V1a receptor, 40 nM. In addition, in the assay filed under Homo sapiens, the Ratio Ki is 1.9.
Regarding `Cc1ccn(-c2ccc(C(=O)N3CCC(F)(F)/C(=C\C(=O)NCC(=O)O)c4ccccc43)c(Cl)c2)n1`, the Ki amounted to 22 nM at Vasopressin V2 receptor [1] and 230 nM at Vasopressin V1a receptor. In the assay filed under Homo sapiens, the Ratio Ki was 10.
As for `Cc1ccn(-c2ccc(C(=O)N3CCC(F)(F)/C(=C\C(=O)NCc4ccccc4)c4ccccc43)c(Cl)c2)n1`, the Ki is 19 nM on Vasopressin V2 receptor [1] and 43 nM at Vasopressin V1a receptor. For the same compound, the Ratio Ki in the assay listed under Homo sapiens worked out at 2.3.
With `Cc1ccn(-c2ccc(C(=O)N3CCC(F)(F)/C(=C\C(=O)NCc4ccncc4)c4ccccc43)c(Cl)c2)n1`, the Ki at Vasopressin V2 receptor [1] is 20 nM; at Vasopressin V1a receptor it was 15 nM. Also, in the assay listed under Homo sapiens, the Ratio Ki is 0.75.
The compound `Cc1cccc(CNC(=O)/C=C2/c3ccccc3N(C(=O)c3ccc(-n4ccc(C)n4)cc3Cl)CCC2(F)F)n1` gave an inhibition constant Ki at Vasopressin V1a receptor of 30 nM. The Ratio Ki in the assay listed under Homo sapiens was 5.4.
